Test results from PMC3690275 (Journal of medicinal chemistry, 2013).

Assays:
INS-1E β-cells = test: caspase-3/7 assay in INS-1E β-cells; format: cell-based, rat
Outline: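 Rat INS-1E β-cells co-treated with a cytokine mixture and the test compound over a dose range; caspase-3/7 activity read after 48 h. IC50 is fitted from triplicate dose-responses. Maximum activity is expressed as % rescue from cytokine-induced caspase-3/7 activation. For the cytokine-optimization runs, values are the mean ± standard error of three independent experiments with six replicates each.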

STAT1 = format: cell-based, rat; conditions: co-treatment with IFN-γ, 30 min, immunofluorescence imaging
[1] = thermodynamic solubility assay; format: physicochemical; conditions: PBS pH 7.4, relative to compound 1

fold increase in solubility compared to 1 [1] | Compound | effect on IFN-γ-induced nuclear localization of STAT1 (STAT1) | other results
– | C[C@@H]1CN([C@@H](C)CO)C(=O)c2cccc(NC(=O)Nc3cccc4ccccc34)c2O[C@H]1CN(C)S(=O)(=O)c1ccc2c(c1)OCCO2 [Compound 1] | nearly abolished this nuclear localization of STAT1 | protective effect in the caspase assay (INS-1E β-cells; condition A: standard concentrations of cytokines): small protective effect; rescue efficacy in the caspase assay (INS-1E β-cells; condition B: IL-1β and TNF-α lowered 20- and 10-fold, IFN-γ increased 4-fold): higher rescue efficacy; reduction of caspase activity (INS-1E β-cells; condition C (IFN-γ 500 ng/mL), INS-1E β-cells, 48 h): 74%
– | C[C@@H]1CN([C@@H](C)CO)C(=O)c2cccc(NC(=O)NCc3cccc4ccccc34)c2O[C@H]1CN(C)S(=O)(=O)c1ccc2c(c1)OCCO2 [Compound 7a] | did not inhibit nuclear translocation of STAT1 | activity in the caspase assay (in words) (INS-1E β-cells; INS-1E β-cells): inactive
110 fold | C[C@@H]1CN([C@@H](C)CO)C(=O)c2cccc(NC(=O)N(C)c3cccc4ccccc34)c2O[C@H]1CN(C)S(=O)(=O)c1ccc2c(c1)OCCO2 [Compound 7b] | – | –
1400 fold | C[C@@H]1CN([C@@H](C)CO)C(=O)c2cccc(NC(=O)Nc3cccc4ncccc34)c2O[C@H]1CN(C)S(=O)(=O)c1ccc2c(c1)OCCO2 [Compound 7f] | – | –
– | C[C@@H]1CN([C@@H](C)CO)C(=O)c2cccc(NC(=O)Nc3cccc4cccnc34)c2O[C@H]1CN(C)S(=O)(=O)c1ccc2c(c1)OCCO2 [Compound 7i, N-(((2R,3R)-5-((S)-1-hydroxypropan-2-yl)-3-methyl-6-oxo-10-(3-(quinolin-8-yl)ureido)-3,4,5,6-tetrahydro-2H-benzo[b][1,5]oxazocin-2-yl)methyl)-N-methyl-2,3-dihydrobenzo[b][1,4]dioxine-6-sulfonamide] | nearly abolished this nuclear localization of STAT1 | –
